From PubChem
KCNK3 block – human KCNK3 channel inhibition, primary screen; O14649; B-score at 10 µM; 0.84% of 340,000 active; CHO-KCNK3 thallium flux, FluxOR fluorescence; active compounds read low;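 active = B-score under library mean minus 4 SD, starting fluorescence ratio at most library mean plus 5 SD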;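 note: more negative B-score means stronger inhibition of thallium flux through KCNK3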
Target sequence (O14649 whole entry, looked up): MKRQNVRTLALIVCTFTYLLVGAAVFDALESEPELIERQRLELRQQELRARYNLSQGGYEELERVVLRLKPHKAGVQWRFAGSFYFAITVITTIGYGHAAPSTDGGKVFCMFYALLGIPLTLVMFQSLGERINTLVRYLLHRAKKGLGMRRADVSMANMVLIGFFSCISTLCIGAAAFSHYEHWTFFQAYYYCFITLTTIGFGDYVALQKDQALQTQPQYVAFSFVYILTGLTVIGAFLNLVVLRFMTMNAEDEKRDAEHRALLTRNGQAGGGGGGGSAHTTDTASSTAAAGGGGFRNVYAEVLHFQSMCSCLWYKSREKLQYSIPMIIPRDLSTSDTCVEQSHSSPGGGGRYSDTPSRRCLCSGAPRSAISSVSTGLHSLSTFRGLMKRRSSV
Kir21 inh – blocks the mouse Kir2.1 inward-rectifier potassium channel | B-score at 10 µM | HEK293-Kir2.1, FluxOR thallium flux fluorescence; active compounds read low | P35561 | 0.85% of 310,000 active | AID 1672;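 active = fluorescence ratio B-score at or below minus 3 SD of library scores, with starting-brightness B-score within 2 SD, cut at about -4.2 in these data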;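 note: channel flux triggered by added potassium and thallium sulfate stimulus; B-score of peak minus minimum fluorescence over baseline after thallium stimulus; more negative B-score means stronger Kir2.1 block with less thallium influx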
KCNQ1 act – human KCNQ1 channel potentiation or activation | P51787 | CHO-K1 KCNQ1, thallium flux FluxOR fluorescence; active compounds read high | B-score at 10 µM | 0.35% of 310,000 active;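 active = fluorescence ratio B-score, a plate-corrected score, at least three library SD, with initial intensity B-score within 5 SD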
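System: Stable KCNQ1 CHO-K1 line | Incubation: 90 min dye loading and 20 min compound exposure, both at room temperature | Measure: Ratio B score | Medium: Assay buffer for compound exposure, DMSO matched across wells | Compound dosing: Single-concentration screen | Probe or stimulus: K+/Tl+ depolarizing stimulus | Measured by: Kinetic FluxOR fluorescence, 10 s baseline plus 110 s post-stimulus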
KCNK9 inh – blocks the human KCNK9 two-pore domain potassium channel | Q9NPC2 | HEK293 KCNK9, FluxOR thallium flux fluorescence; active compounds read low | B-score at 10 µM | 1.2% of 310,000 active | AID 488922;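 active = ratio B-score over 3 SD below the library mean, with starting fluorescence within 5 SD of its mean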;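 note: negative B-score means less thallium flux so channel inhibition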
KCNQ1 block – inhibitors of human KCNQ1 potassium channel; P51787; CHO-K1 KCNQ1, FluxOR thallium flux fluorescence; active compounds read high; B-score at 10 µM; 1.3% of 310,000 active; AID 2642;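 active = compounds whose thallium flux B-score, printed positive for inhibition, exceeds three library SD while starting fluorescence stays within three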;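 note: channel opened by potassium depolarization with thallium stimulus after 20 min compound exposure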
hERG rescue – compounds protecting human hERG from proarrhythmic drug block; Q12809; CHO-hERG, FluxOR thallium flux, dofetilide IC70 present; 0.51% of 310,000 active; activation (rescue from dofetilide block), less the hit threshold, % at 10 µM;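 active = activation above the mean of controls blocked by dofetilide plus 5 SD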;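 note: thallium influx through hERG after potassium depolarization seen as dye fluorescence rise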
The depositor's hits bear a star; i = inactive; nt = no result shown. Hits are enriched below; roughly 3.8% of the tested compounds scored in any of these assays.

SMILES | KCNK3 block | Kir21 inh | KCNQ1 act | KCNK9 inh | KCNQ1 block | hERG rescue
CCCn1c(NCc2c[nH]c3ccccc23)nc2ccccc21 | i | -7.4* | i | i | i | -15.1
CC(C)C(c1nnnn1Cc1ccco1)N1CCN(c2cccc(Cl)c2)CC1 (stereo not drawn) | i | 0.02 | i | -7.95* | i | -4.5
CC(C)(C)NCC(=O)N/N=C/c1ccc(OCc2ccccc2)cc1 | i | -4.31* | i | i | i | -20.1
COc1ccc(CN2CCN(c3ncnc4scc(-c5ccc(F)cc5)c34)CC2)cc1 | i | -0.53 | i | i | i | -11.7
Cc1ccc(S(=O)(=O)/C(C#N)=C/c2c(N3CCN(Cc4ccccc4)CC3)nc3ccccn3c2=O)cc1 | -10.7* | -2.53 | i | i | i | -15.9
CC(C)CNc1nc(N)c([N+](=O)[O-])c(NCc2ccccc2)n1 | i | 0.21 | i | i | i | -0.3
COc1ccc(C[C@H]2CN3C(=NC[C@@H]3Cc3ccc(O)cc3)N2C[C@H](C)NC(=O)c2ccc(C)c(Br)c2)cc1 | i | -7.35* | i | i | i | -17.6
O=C(CCCN1C(=O)c2ccccc2C1=O)Oc1ccc(F)cc1 | i | 0.43 | i | i | i | -2.8
CCc1nc(SCC(=O)NNC(=O)c2ccc(OC)cc2)c2ccccc2n1 | i | 1.16 | i | i | i | -0.9
CC(O)CNCCCOc1ccc(Cl)cc1C(C)(C)C (stereo not drawn) | i | -6.19* | i | i | i | -17.9
COc1cc2ccc(=O)oc2cc1OCC(O)C(C)(C)O (stereo not drawn) | i | 0.01 | i | i | i | -2.8
Cc1ccc(C(C)C)c(OCC(=O)Nc2ccccc2N2CCN(C)CC2)c1 | i | -5.11* | i | i | i | -10.3
CCn1c(Cn2nnc(-c3ccccc3)n2)nnc1SCC(=O)Nc1ccc(C(C)=O)cc1 | i | -0.67 | i | i | i | 4.6*
CCCSC1=C(C#N)C(c2cccs2)C(C(=O)Nc2ccccc2)=C(C)N1 (stereo not drawn) | i | -2.29 | i | i | 12* | -14.4
CCCn1c(SCC(=O)c2c(C)[nH]c(C)c2C(=O)OCC)nc2ccccc21 | i | -4.27* | i | i | i | -15.8
CC(C(=O)NC1CCCc2ccccc21)N1CCN(c2ccc(F)cc2)CC1 (stereo not drawn) | i | -0.56 | i | i | i | -3.7
COc1ccccc1CCNC(=O)COc1cccc2c1OC(C)(C)C2 | i | -6.38* | i | i | i | -14.7
CC(=O)c1ccccc1OC(=O)CCN1C(=O)C2C3C=CC(C4CC34)C2C1=O (stereo not drawn) | i | 0.62 | i | i | i | -21.8
CCOC(=O)Cn1cc(C(=O)C2CC2)c2ccccc21 | i | 0.02 | i | i | i | -7.0
Cn1c(-c2c(N)n(C3CCCC3)c3nc4ccccc4nc23)nc2ccccc21 | -11.3* | 2.85 | i | i | i | -14.4
COCC(C)NC(=O)c1cc2cccc([N+](=O)[O-])c2[nH]1 (stereo not drawn) | i | 0.03 | i | i | i | -8.7
NS(=O)(=O)c1ccc(CNC(=O)/C=C/c2ccc(Cl)c(Cl)c2)cc1 | i | 2.59 | i | i | i | -5.7
CCN(CC)CCCN(C(=O)c1ccco1)c1nc(-c2ccc(C)cc2)cs1 | i | -0.07 | i | i | i | -19.8
CC(=O)Nc1ccc(S(=O)(=O)NC(C)CCc2ccccc2)cc1 (stereo not drawn) | i | -0.69 | i | i | i | -2.0
CCN(CCCn1c(=S)[nH]c2ncccc2c1=O)c1ccccc1 | i | 1.91 | i | i | i | 38.2*
SMILES | KCNK3 block | Kir21 inh | KCNQ1 act | KCNK9 inh | KCNQ1 block | hERG rescue
Cc1cccc(N(CC(=O)N2CCCC2)S(=O)(=O)c2ccccc2)c1 | i | -0.83 | i | i | i | -4.3
COC(=O)c1ccccc1NC(=S)N(Cc1ccc2c(c1)OCO2)Cc1cc2cc(C)ccc2[nH]c1=O | i | 1.26 | i | i | i | -8.6
CC(C)N(Cc1ccccc1)C(=S)Nc1ccc(F)cc1 | i | -0.29 | i | i | i | 13.8*
COc1cc(CNn2cn[nH]c2=S)cc(Br)c1OCc1ccccc1F | i | -0.15 | i | i | i | -14.8
Cn1cccc1C(=O)NC(=O)COC(=O)c1ccccc1O | i | 0.05 | i | i | i | 5.3*
O=C(Nc1ccc(Oc2ccccc2)cc1)C1CC1 | i | -0.33 | i | i | i | -9.4
Cc1ccc(-c2nc(CN(CC3CCC3)CC3CCCO3)c(C)o2)s1 (stereo not drawn) | i | -1.31 | i | -7.14* | i | -6.7
Cc1ccc(Cl)c(OCCCCN(C)Cc2ccccc2)c1 | i | -9.54* | i | i | i | -9.2
Cc1ccc(C(=O)NCCNc2ccc([N+](=O)[O-])cc2C(F)(F)F)cc1 | i | -1.05 | i | i | i | -5.4
CC(=O)Nc1cc2c(cc1Br)OCCO2 | i | -0.33 | i | i | i | -4.5
O=C1[C@H]2[C@@H](c3ccc(F)cc3)N3C(=O)N(c4cccc(Cl)c4)C(=O)[C@@]3(Cc3ccccc3)[C@H]2C(=O)N1C1CCCCC1 | i | -0.64 | i | i | 7* | -2.7
Cc1nc2ccccc2n1Cc1ccc(Br)cc1 | i | 0.43 | i | i | 6* | -13.7
COc1cc(NC(=S)N2CCC(C(O)(c3ccccc3)c3ccccc3)CC2)cc(OC)c1 | i | 0.46 | 23* | i | i | -3.2
COc1ccc(-n2nc(C(=O)NCc3cc(OC)ccc3OC)c3c4ccccc4n(C)c3c2=O)cc1 | i | 0.94 | i | i | i | -6.5
O=C(NCc1nc2ccccc2[nH]1)C1=C[C@H](C2CCCCC2)C[C@H](OCc2ccc(CO)cc2)O1 | i | -0.14 | i | i | i | -6.6
Cc1ccc(C)c(-c2cc(C(=O)Nc3sc(C)c(C)c3C(N)=O)c3ccccc3n2)c1 | i | 0.34 | i | i | 6* | -16.0
O=C(Nc1nccs1)c1cn(-c2ccccc2)nc1-c1ccccc1 | i | 1.72 | i | i | i | -3.3
COc1ccc(C=C2C=C(C(C)(C)C)C(=O)C(C(C)(C)C)=C2)cc1OC | i | -1.31 | i | i | 6* | -3.6
Cc1ccccc1C(=O)c1cccn1CC(=O)NC(C)c1ccccc1 (stereo not drawn) | i | -4.38* | i | i | i | 1.2
O=[N+]([O-])c1ccc(Cl)c(/C=N/N2CCN(c3ccccc3)CC2)c1 | i | 0.21 | i | -7.84* | i | -0.5
O=C(CSCC(=O)N1CCOCC1)Nc1nc(-c2ccccc2)cs1 | i | -0.13 | i | i | i | -7.1
